Screens as filed in PubChem.
ERa SRC1 inh – ER-alpha (human) coactivator binding inhibition; 1.7% of 86,000 active; inhibition, % at 25.6 µM; P03372; TR-FRET ER-alpha LBD / SRC-1 peptide, estradiol-bound; in the data active = inhibition above about 50%
RORA act – activators of human nuclear receptor RORA; CHO-K1 Gal4-RORA LBD luciferase reporter, luminescence; percent increase over mock-subtracted basal signal; activation, % at 10 µM; 1.5% of 65,000 active; P35398; AID 560;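 active = activation above the mean of all tested compounds plus 3 SD, cut at about 49% in these data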
Target sequence (P35398 whole entry, looked up, the tested form may be a part): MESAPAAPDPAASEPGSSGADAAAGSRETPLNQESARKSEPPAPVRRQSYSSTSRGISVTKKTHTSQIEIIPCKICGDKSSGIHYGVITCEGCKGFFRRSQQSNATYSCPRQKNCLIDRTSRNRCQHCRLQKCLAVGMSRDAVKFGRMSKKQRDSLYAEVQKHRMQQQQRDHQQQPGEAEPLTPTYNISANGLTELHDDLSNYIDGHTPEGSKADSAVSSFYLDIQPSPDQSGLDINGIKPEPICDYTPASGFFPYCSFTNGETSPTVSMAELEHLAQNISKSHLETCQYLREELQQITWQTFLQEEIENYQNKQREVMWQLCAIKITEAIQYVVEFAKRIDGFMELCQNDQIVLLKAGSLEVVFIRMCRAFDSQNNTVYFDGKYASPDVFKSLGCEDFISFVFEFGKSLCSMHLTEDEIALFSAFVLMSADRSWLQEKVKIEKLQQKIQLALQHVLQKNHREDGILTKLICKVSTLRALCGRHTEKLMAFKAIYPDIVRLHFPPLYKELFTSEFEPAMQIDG
SF-1 act – SF-1 (human) activation; Q13285; CHO-K1 Gal4-SF-1 LBD luciferase reporter; % increase over DMSO SF-1-specific signal; activation, % at 10 µM; 1.9% of 65,000 active;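 active = activation above the mean activation of all tested compounds plus 3 SD, cut at about 50% in these data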
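Test system: CHO-K1 cells co-transfected with Gal4 DBD–human SF-1 LBD, 5xGal4 luciferase reporter. Quantity: 4,000 cells per well. Compound: 10 µM only. Incubation: compound added 1 h post-seeding, 20 h exposure at 37 °C, 5% CO2. Detection: SteadyLite luciferase luminescence. Replication: one test per compound.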
Pyk2 oligo antag – blocks oligomerization of human Pyk2 in cells; Q293 cells, Pyk2 FERM NanoBiT luminescence; stronger effect = lower value; z-score (the deposit names both 25 µM and 10 µM); 0.83% of 99,000 active;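 active = Z-score of -3 or lower, scaled per plate to the spread of control and sample wells; inactive = z-score above -3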;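 note: negative z-score means lost luminescence so less FERM oligomerization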
ERa coact pot – enhances coactivator binding to human estrogen receptor alpha; P03372; TR-FRET ERalpha-LBD/SRC-Cy5 coactivator binding, 2 h; 100 = basal binding, no effect; coactivator binding (% of control), % at 25.6 µM; 1.3% of 86,000 active; AID 639; in the data active = activity above about 200%;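 note: binding measured in presence of low estradiol as agonist stimulus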
ERb coact inh – blocks coactivator binding to human estrogen receptor beta | TR-FRET ER-beta LBD / SRC1-Cy5 peptide binding; receptor agonist-loaded with 1 µM estradiol | inhibition, % at 25.6 µM | 1.3% of 86,000 active | AID 633;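 active = compounds whose percent inhibition of the receptor-coactivator binding signal exceeds about 50% in the single-dose screen, limit read from the data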
Numbers stand for hits; 0 = inactive; - = not tested or not shown; [ ] = remark or other dose. In the library only some 4.8% were active in any assay of this set; here they are far more common.

SMILES	ERa SRC1 inh	RORA act	SF-1 act	Pyk2 oligo antag	ERa coact pot	ERb coact inh
O=c1[nH]c(CN2CCC(c3nc4ccccc4s3)CC2)nc2sc3c(c12)CCC3	0	0	0	-	0	0
Cc1ccc(S(=O)(=O)N2CCN(C(=O)c3cc4c(C)nn(-c5ccccc5)c4s3)CC2)cc1	0	-	-	0	0	0
Cc1cc(=O)oc2c(CN3CCCCC3)c(O)c(Cl)cc12	0	0	0	0	0	0
COc1cc(-c2nnc(-c3ccc(S(=O)(=O)c4ccccc4)cc3)o2)cc(OC)c1OC	58	0	0	0	0	0
Cc1ccc(NC(=O)CSc2nnc(Cn3c(=O)sc4ccccc43)n2C)cc1Cl	0	0	0	-	360	0
COc1cccc(C(=O)Nc2nc(-c3ccc(S(=O)(=O)N4CCOCC4)cc3)cs2)c1	0	0	0	-3.3	463[fluorescence artefact?]	0
COc1ccc(-c2ccc(-c3nnc(-c4ccncc4)o3)cc2)cc1	56[fluorescence artefact?]	0	0	-	0	0
O=C1c2ccccc2-c2onc3ccc(Oc4ccccc4)c1c23	76[fluorescence artefact?]	-	-	0	0	0
O=S(=O)(Cc1nc2ccccc2s1)c1ccccc1	0	49.8	110.1	0	0	0
Cc1cc(C)c2nc(SCC(=O)N3CCCCC3)c(C#N)cc2c1	0	0	0	0	0	0
COc1nc(-c2ccc(C)cc2)ccc1-c1noc(-c2ccco2)n1	0	0	0	0	237	0
O=C(CSc1nc2ccccc2s1)NC(=O)NCc1ccco1	0	0	0	0	0	0
O=C(c1cc2c(=O)n3ccccc3nc2s1)N1CCOCC1	-	0	60	0	-	-
CCc1c(C#N)c(SCCC(=O)Nc2ccc(F)cc2)nc2c1C(=O)CC(C)(C)C2	-	-	-	-3.2	-	-
CCc1ccc(C(=O)CSc2n[nH]c(-c3ccncc3)n2)cc1	0	-	-	0	0	0
CN1CCN(NC(=O)c2cccc(Br)c2)CC1	-	-	-	0	-	-
Cc1ccc([N+](=O)[O-])cc1NC(=O)c1ccc(-c2ccccc2)cc1	-	-	-	0	-	-
Cc1ccc(/C=c2/sc3nnc(-c4ccccc4Cl)n3c2=O)o1	58[fluorescence artefact?]	0	0	0	0	0
CC(=O)NCCOC(=O)Nc1cccnc1	0	0	0	0	0	0
N#Cc1c(/N=C/N2CCOCC2)sc2c1CCCCC2	0	91	83	0	0	0
COc1ccc(-c2ccc(-c3noc(-c4cccs4)n3)c(OC)n2)cc1	0	0	0	0	474	0
CCOc1cccc2cc(-c3nnc(NCc4ccco4)s3)c(=O)oc12	53	0	0	0	0	0
Cc1nnc(NC(=O)C2COc3ccccc3O2)s1 (configuration not stated)	0	0	52	0	0	0
CCOc1ccc2nc(NCCNC(=O)Nc3ccccc3)c(C#N)cc2c1	0	0	0	0	0	0
CCc1cccc(CC)c1-n1c(SCc2cc(=O)n3ccsc3n2)nnc1-c1cccnc1	0	-	-	0	0	0
SMILES	ERa SRC1 inh	RORA act	SF-1 act	Pyk2 oligo antag	ERa coact pot	ERb coact inh
CCN(CC)CCOC(=O)C1c2ccccc2Oc2ccccc21	0	-	-	0	0	73.8[fluorescence artefact?]
CCN(Cc1ccccc1)C(c1ccncc1)c1nnnn1C(C)(C)C (configuration not stated)	0	0	0	0	0	0
Cc1cc(C)c(NC(=O)C2CCN(c3cnccn3)CC2)c(C)c1	0	-	-	0	0	0
O=C(Nc1ccc2c(c1)oc1ccccc12)c1cccnc1	0	0	55	0	0	0
CCOC(=O)c1cc2sccc2n1CC(=O)N1CCc2ccccc21	0	0	0	-3.5	0	0
O=C1c2ccsc2SCCN1Cc1ccc(Cl)cc1	0	-	-	0	0	56[fluorescence artefact?]
CCCCC1C(=O)N(c2ccccc2)N(c2ccccc2)C1=O	92	0	0	-	0	83[fluorescence artefact?]
CCOC(=O)C1=C(c2ccccc2)NC(=S)NC1C (configuration not stated)	-	-	-	0	-	-
COc1ccc(-c2noc(Cc3cccs3)n2)cc1	0	57	0	0	0	0
Cc1ccc(N2CCN(S(=O)(=O)c3ccc(F)c(C)c3)CC2)c(C)c1	0	0	0	-3.2	0	0
Cc1ccc(-n2c(C)cc(C3N=C(N)Nc4nc5ccccc5n43)c2C)c(C)c1 (configuration not stated)	53[fluorescence artefact?]	0	0	0	0	0
O=C(NC1CCCC1)C(c1ccc(Cl)cc1)N1CCc2ccccc21 (configuration not stated)	0	-	-	-	0	0
O=C(O)COc1ccc2c3c(c(=O)oc2c1)CCC3	0	-	-	0	0	0
CCc1nnc(NC(=O)CSc2nnc(COc3ccccc3)n2-c2ccc(C)cc2)s1	0	0	0	0	0	0
COc1ccc(/C=N/NC(=O)C2c3ccccc3Oc3ccccc32)c(OC)c1	-	-	-	0	-	-
Cc1cc(OC(=O)c2ccco2)c2c(C)cc(=O)oc2c1	0	-	-	0	272	0
CCCc1nc2ccccc2c(=O)n1/N=C/c1ccc(O)cc1O	0	0	0	0	0	0
COC(=O)CNC(=O)CN1C(=O)N(c2ccc(Cl)cc2)C(N(O)C(=O)Nc2ccc(Cl)cc2)C1(C)C (configuration not stated)	0	-	-	0	0	0
Cn1c(CCNC(=O)c2ccco2)nc2cc(NS(=O)(=O)c3ccc(Cl)cc3)ccc21	0	0	0	0	0	0
CC(=O)c1ccc(N2CCN(C(=S)Nc3ccccc3)CC2)cc1	-	-	-	0	-	-
Cc1ccccc1CSCC(=O)NC(=O)NCc1ccco1	55.0	0	0	0	0	0
C/C(=N\O)c1ccc2c3ccccc3n(C)c2c1	0	0	54	0	0	0
CC(C)(C)n1nnnc1C(c1cccc(C#N)c1)N1CCC(Cc2ccccc2)CC1 (configuration not stated)	0	0	0	0	0	0
Cc1ccc(S(=O)(=O)N/N=C/c2c(C)nn(-c3ccccc3)c2C)cc1	-	-	-	0	-	-
COc1ccc(Cl)cc1-c1nc(-c2ccncc2)no1	0	0	0	0	268	0
SMILES	ERa SRC1 inh	RORA act	SF-1 act	Pyk2 oligo antag	ERa coact pot	ERb coact inh
Cc1[nH]n(-c2ccc([N+](=O)[O-])cc2)c(=O)c1C=NCCN1CCN(C(=O)c2ccccc2)CC1	0	-	-	0	0	0
CC(C)(C)c1ccc(-c2conc2N)cc1	0	0	52	0	0	0
Cc1c(C(=O)NCc2cccnc2)sc2nc(-c3ccccc3)cn12	0	54	0	-	0	0
Cc1noc(C)c1CSc1ncnc2ccccc12	0	0	0	0	0	0
CCOc1nc(-c2ccccc2)ccc1-c1noc(-c2ccco2)n1	0	0	0	0	0	0
Cn1c(SCC(=O)NC(=O)NCc2ccco2)nnc1-c1ccccc1	59.0[fluorescence artefact?]	-	-	0	0	52.2[fluorescence artefact?]
COc1ccc(C(=O)CSc2nnc(-c3ccc(S(=O)(=O)N4CCOCC4)cc3)o2)cc1	0	0	0	0	470[fluorescence artefact?]	0
Nc1nc2ccc(C(=O)Nc3ccccc3)cc2s1	0	61.7	90.3	0	0	0
